The text below walks through data of article PMC8458982 (The Journal of Biological Chemistry, 2021).

For assay [1], the system named is mTRPC6 mutant ^mT487L. The experiment in a line: whole-cell patch-clamp, mTRPC6 mutant T487L. Type of assay: cell-based, mouse. Conditions: ^mT487L (S1 pocket). The method, boiled down: (§1)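 Transiently transfected HEK293 cells expressing mouse or human TRPC6 WT, or sequence-verified mouse point mutants, recorded 24–48 h post-transfection. Conventional whole-cell clamp at −60 mV and 23 °C, gap-free; test compound applied by Y-tube. Pipette: CsCl/HEPES/BAPTA, 400 nM free Ca2+, pH 7.2. Bath: NaCl-based, 2 mM CaCl2, pH 7.4. EC50 from Hill fit of concentration–current data. Mutant screen used current ratios (10/5 μM or 3/1 μM). At least 3 transfection batches.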
In general terms: In patch-clamp work, channel activity is measured electrically.

The subject of assay [2] is mTRPC6 mutant ^mK688R. The assay can be described thus: whole-cell patch-clamp, mTRPC6 mutant K688R. Type of assay: cell-based, mouse. The following applies: ^mK688R (S3 pocket). The procedure, abridged:
as §1

Assay [3] relates to TRPC3/6/7. The following applies: read-out: EC50 (concentration yielding half maximum response); measured by patch-clamp rather than calcium imaging; cited from earlier work.
Assay [4] has as its target T1, mTRPC6 mutant ^mE672D (Mus musculus, UniProt Q61143, E672D).
T1 sequence (Q61143 1-930 E672D): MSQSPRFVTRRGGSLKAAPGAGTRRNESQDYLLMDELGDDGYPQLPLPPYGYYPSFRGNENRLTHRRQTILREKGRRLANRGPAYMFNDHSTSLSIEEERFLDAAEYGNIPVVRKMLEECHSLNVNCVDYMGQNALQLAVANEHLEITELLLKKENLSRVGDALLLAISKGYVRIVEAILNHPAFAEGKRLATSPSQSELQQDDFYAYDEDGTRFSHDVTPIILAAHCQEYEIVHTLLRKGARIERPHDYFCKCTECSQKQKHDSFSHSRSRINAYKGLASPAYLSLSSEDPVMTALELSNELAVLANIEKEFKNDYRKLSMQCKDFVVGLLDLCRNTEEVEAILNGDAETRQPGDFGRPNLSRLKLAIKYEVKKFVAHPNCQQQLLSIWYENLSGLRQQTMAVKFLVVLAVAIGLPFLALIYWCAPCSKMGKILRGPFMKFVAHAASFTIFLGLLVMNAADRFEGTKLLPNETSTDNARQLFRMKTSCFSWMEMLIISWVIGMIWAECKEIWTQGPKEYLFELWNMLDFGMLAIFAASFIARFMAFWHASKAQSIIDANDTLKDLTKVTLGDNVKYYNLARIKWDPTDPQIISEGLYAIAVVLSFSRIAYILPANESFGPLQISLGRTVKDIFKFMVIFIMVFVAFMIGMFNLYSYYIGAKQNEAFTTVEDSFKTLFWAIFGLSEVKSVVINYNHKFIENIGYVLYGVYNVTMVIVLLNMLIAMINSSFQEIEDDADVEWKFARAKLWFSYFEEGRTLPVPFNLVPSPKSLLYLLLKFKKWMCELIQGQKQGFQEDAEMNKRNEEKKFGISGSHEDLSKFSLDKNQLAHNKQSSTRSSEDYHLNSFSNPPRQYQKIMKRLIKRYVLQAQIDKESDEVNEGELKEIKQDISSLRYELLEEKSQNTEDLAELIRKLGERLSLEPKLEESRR
The assay can be described thus: whole-cell patch-clamp, mTRPC6 mutant E672D. Type of assay: cell-based. The procedure, abridged: as §1

Assay [5] deals with mTRPC6 mutant ^mE700A (Mus musculus, UniProt Q61143, E700A). The assay can be described thus: whole-cell patch-clamp, mTRPC6 mutant E700A. Format: cell-based. The following applies: saturated agonist. The method, boiled down: as §1
Sequence of mTRPC6 mutant ^mE700A (Q61143 whole entry E700A): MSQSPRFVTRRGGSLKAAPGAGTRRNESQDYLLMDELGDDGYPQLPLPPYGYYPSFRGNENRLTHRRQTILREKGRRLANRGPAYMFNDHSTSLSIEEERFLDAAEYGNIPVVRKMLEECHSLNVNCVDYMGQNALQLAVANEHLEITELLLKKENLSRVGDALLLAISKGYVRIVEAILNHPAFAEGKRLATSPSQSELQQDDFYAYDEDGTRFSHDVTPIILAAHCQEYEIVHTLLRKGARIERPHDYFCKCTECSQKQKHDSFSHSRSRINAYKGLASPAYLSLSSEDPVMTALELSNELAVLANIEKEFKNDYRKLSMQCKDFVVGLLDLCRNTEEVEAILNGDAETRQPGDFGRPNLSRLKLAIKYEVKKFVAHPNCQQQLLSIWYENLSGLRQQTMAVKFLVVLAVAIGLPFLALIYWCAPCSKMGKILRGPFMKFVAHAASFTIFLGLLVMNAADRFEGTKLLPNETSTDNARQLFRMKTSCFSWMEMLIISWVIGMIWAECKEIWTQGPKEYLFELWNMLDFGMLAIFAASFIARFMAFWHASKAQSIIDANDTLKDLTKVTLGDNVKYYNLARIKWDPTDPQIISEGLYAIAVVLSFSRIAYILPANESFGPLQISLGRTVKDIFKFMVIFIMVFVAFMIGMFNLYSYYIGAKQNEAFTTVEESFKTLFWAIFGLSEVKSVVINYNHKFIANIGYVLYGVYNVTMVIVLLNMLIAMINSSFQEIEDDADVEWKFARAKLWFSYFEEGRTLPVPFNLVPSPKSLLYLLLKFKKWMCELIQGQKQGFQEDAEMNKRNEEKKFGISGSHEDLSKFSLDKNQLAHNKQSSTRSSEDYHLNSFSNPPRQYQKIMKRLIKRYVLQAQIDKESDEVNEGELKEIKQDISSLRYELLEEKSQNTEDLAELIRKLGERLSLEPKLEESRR
In assay [6] the target is mTRPC6 mutant ^mF640W (Mus musculus, UniProt Q61143, F640W). The assay can be described thus: whole-cell patch-clamp, mTRPC6 mutant F640W. Type of assay: cell-based. The method, boiled down:
as §1

In assay [7] the target is human TRPC6 (hTRPC6-WT) (Homo sapiens, UniProt Q9Y210). The assay can be described thus: whole-cell patch-clamp, hTRPC6-WT expressed in HEK293 cells. Format: cell-based. The procedure, abridged: as §1
Sequence of human TRPC6 (hTRPC6-WT) (Q9Y210 whole entry): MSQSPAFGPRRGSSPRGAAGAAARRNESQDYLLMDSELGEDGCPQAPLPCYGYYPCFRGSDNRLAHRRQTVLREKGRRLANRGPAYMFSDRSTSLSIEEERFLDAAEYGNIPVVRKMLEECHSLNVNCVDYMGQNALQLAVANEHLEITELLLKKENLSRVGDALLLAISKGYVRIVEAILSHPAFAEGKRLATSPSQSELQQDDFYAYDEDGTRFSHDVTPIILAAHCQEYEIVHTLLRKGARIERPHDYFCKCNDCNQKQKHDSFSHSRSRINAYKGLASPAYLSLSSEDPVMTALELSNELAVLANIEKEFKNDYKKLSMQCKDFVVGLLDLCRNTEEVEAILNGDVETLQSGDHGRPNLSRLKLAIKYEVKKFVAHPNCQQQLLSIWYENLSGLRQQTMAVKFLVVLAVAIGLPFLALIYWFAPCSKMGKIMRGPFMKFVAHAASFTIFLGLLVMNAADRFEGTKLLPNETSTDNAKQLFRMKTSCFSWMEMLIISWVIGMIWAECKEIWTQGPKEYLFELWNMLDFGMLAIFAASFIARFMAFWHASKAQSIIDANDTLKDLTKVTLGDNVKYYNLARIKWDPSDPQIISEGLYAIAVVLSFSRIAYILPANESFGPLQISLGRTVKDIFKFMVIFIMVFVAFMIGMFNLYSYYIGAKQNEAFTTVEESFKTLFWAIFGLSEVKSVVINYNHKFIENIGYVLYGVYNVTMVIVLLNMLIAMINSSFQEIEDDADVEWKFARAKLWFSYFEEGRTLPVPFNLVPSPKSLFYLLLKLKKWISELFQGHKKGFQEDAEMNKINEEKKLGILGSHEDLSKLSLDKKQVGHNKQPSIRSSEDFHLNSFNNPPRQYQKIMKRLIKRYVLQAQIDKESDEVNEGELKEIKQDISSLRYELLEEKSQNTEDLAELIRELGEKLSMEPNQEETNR

Sequence of mTRPC6 mutant ^mF640W (Q61143 whole entry F640W): as the sequence (Q61143 whole entry E700A) above, with F640W, A700E counted along it

Regarding `CCOC(=O)N1CCC(c2cc(O)n3nc(C)c(-c4ccc(F)cc4)c3n2)CC1` [M085, Ethyl 4-(3-(4-fluorophenyl)-7-hydroxy-2-methylpyrazolo[1,5-a]pyrimidin-5-yl)piperidine-1-carboxylate], the “ratio of M085 activation current I10 μM/I5 μM” value is listed as 1.26 ± 0.22 in assay [1], 1.80 ± 0.22 in assay [2] and 3.27 ± 0.91 in assay [4] (^mE672D (S2 pocket)). In addition, the EC50 in assay [3] is 4.66 ± 0.03 µM; in assay [4] it was 25.1 ± 5.64 µM; in assay [6] it was 0.84 ± 0.27 µM; in assay [7], 2.94 ± 0.7 µM. In addition, the “Imax (maximal current density)” value in assay [4] (^mE672D, 100 μM agonist) was 10.28 ± 1.19 pA/pF. Also, in assay [5], the agonist-induced current result is recorded as “disappearance”.
